From ChEMBL document CHEMBL1122179, “1-(alkylamino)isochromans: hypotensives with peripheral and central activities” (J Med Chem, 1982)

Columns and labels:
[1] = biological target: T1, Adrenergic receptor alpha-2 (Rattus norvegicus, UniProt P22086+P19328+P22909); assay: Compound was tested for the inhibition of [3H]clonidine binding Alpha-2 adrenergic receptor of crude rat brain membrane
T1 sequence (P22086 whole entry): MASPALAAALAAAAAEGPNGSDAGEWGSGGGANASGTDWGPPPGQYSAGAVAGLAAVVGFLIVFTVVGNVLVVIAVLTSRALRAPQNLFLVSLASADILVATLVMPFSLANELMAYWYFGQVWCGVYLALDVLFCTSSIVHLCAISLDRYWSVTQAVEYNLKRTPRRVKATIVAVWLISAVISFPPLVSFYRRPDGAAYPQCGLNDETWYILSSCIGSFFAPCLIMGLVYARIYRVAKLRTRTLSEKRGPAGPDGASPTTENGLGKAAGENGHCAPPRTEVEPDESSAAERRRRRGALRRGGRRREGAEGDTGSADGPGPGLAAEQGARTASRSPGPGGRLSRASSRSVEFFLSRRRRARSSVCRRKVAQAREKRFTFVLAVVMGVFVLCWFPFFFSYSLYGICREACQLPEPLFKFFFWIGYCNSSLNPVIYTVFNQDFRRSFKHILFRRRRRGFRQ
T1 sequence (P19328 whole entry): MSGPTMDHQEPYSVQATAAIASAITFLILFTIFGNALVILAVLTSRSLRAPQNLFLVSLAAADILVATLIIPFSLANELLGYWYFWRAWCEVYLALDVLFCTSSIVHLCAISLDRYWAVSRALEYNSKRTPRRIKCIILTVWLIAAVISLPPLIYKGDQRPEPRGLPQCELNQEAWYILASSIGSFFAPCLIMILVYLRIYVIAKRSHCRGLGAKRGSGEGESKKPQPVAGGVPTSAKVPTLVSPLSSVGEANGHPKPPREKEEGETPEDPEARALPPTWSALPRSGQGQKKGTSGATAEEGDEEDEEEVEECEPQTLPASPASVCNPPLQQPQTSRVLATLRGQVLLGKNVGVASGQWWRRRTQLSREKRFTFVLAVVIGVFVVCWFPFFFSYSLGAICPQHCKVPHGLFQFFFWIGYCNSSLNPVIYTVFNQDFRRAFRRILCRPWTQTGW
T1 sequence (P22909 whole entry): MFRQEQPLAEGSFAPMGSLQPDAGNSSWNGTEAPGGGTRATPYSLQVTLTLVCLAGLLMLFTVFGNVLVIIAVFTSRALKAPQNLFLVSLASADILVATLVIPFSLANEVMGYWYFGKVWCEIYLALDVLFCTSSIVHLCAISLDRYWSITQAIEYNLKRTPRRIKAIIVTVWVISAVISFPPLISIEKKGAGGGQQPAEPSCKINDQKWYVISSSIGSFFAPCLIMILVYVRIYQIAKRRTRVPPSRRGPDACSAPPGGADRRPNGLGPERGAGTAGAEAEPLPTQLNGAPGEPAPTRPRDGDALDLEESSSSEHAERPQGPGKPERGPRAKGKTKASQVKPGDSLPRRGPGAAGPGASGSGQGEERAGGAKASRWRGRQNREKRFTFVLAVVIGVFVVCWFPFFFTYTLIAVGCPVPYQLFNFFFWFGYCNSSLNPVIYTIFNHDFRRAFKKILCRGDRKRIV

Rattus norvegicus [2] = assay: Heart rate of compound was measured in anesthetized rats at 0 min.; assay type: functional
Method in brief: (§1)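 Female Sprague-Dawley rats (200–300 g), anesthetized iv with α-chloralose (40 mg/kg), urethane (40 mg/kg) and pentobarbital (15 mg/kg). Carotid artery catheter for blood pressure and heart rate, jugular vein for drugs. Test agent given at 1.0 mg/kg iv in 0.1 M citric acid (1 mg/mL). Pressor responses to iv norepinephrine 0.1 μg/kg, phenylephrine 2.5 μg/kg and angiotensin I 0.1 μg/kg were taken before and 15, 30, 45 and 60 min after dosing. Mean ± SEM.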

Rattus norvegicus [3] = assay: Pressor effects of intravenous norepinephrine (0.1 ug/kg) was measured in anesthetized rats at 60 min.; assay type: functional; method in brief: as §1

Work on `COc1cc2c(cc1OC)C(CCN1CCN(c3ccc(F)cc3)CC1)OCC2` (stereo not drawn) yielded a Ki [1] of 62 nM, an HR (Rattus norvegicus [2]) of 417 beats min-1 and a Pressor response (Rattus norvegicus [3]) of 7 mmHg.
